Assay results reported in ChEMBL document CHEMBL3120138, “Glucocorticoid receptor modulators informed by crystallography lead to a new rationale for receptor selectivity, function, and implications for structure-based design” (J Med Chem, 2014).
The source made the active and inactive calls. The calls are words filed in the database; no cut-off is given here.

Tests used:
Glucocorticoid receptor = target: T1, Glucocorticoid receptor (Homo sapiens, UniProt P04150); assay: Displacement of [3H]-dexamethasone from human glucocorticoid receptor expressed in HEK293 cells; assay type: cell-based
T1 sequence (P04150 whole entry): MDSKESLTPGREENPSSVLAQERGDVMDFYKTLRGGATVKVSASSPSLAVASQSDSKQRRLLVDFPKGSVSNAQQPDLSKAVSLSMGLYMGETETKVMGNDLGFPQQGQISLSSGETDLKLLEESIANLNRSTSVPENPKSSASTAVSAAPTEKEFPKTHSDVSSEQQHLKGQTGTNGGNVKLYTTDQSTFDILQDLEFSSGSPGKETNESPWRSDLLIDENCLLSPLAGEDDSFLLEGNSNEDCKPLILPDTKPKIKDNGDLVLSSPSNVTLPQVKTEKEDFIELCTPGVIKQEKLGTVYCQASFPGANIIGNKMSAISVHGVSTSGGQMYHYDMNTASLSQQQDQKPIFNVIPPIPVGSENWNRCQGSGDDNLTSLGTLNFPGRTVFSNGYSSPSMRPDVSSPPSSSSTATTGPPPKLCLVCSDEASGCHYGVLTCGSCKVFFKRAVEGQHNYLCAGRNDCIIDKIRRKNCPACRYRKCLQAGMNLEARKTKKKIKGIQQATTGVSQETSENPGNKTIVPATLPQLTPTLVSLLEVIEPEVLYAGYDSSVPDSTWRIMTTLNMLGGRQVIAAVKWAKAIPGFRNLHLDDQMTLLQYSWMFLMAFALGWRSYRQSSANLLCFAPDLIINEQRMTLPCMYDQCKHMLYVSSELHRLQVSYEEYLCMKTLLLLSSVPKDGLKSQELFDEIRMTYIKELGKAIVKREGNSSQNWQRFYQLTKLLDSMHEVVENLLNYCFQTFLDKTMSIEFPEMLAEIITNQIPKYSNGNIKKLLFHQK

Rattus norvegicus [1] = assay: Antiinflammatory activity in po dosed Sprague-Dawley rat assessed as inhibition of carrageenan-induced IL-1beta secretion incubated for 2 hrs prior to carrageenan challenge measured after 5 hrs by ELISA; assay type: functional
Procedure, shortened: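 Male Sprague-Dawley rats (n = 5/group) were dosed at t = 0, and carrageenan was injected into the rear footpad at 2 h. At 5 h the animals were euthanised and the hindpaws weighed to measure edema. Paw exudate was assayed for IL-1β by ELISA.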

Rattus norvegicus [2] = assay: Antiinflammatory activity in po dosed Sprague-Dawley rat assessed as inhibition of carrageenan-induced paw edema incubated for 2 hrs prior to carrageenan challenge measured after 5 hrs […]; assay type: functional
[3] = Antiinflammatory activity in PMA-differentiated human U937 cells assessed as inhibition of LPS-induced TNFalpha production incubated for 60 mins prior to LPS challenge measured after 24 hrs; assay type: functional, cell-based; settings: U-937
Procedure, shortened: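 U-937 cells (100 000/well) were differentiated with 20 nM PMA overnight at 37 °C, then refed with PMA-free medium. Cells were pretreated with compound for 60 min, then stimulated with LPS (stock 400 ng/mL) for 24 h at 37 °C. Secreted TNFα was measured by EIA/RIA. Ten-point half-log dilutions were used, each concentration in triplicate.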

[4] = target: T2, Mineralocorticoid receptor (Homo sapiens, UniProt P08235); assay: Displacement of [3H]-aldosterone from human mineralocorticoid receptor expressed in HEK293 cells; assay type: cell-based
T2 sequence (P08235 whole entry): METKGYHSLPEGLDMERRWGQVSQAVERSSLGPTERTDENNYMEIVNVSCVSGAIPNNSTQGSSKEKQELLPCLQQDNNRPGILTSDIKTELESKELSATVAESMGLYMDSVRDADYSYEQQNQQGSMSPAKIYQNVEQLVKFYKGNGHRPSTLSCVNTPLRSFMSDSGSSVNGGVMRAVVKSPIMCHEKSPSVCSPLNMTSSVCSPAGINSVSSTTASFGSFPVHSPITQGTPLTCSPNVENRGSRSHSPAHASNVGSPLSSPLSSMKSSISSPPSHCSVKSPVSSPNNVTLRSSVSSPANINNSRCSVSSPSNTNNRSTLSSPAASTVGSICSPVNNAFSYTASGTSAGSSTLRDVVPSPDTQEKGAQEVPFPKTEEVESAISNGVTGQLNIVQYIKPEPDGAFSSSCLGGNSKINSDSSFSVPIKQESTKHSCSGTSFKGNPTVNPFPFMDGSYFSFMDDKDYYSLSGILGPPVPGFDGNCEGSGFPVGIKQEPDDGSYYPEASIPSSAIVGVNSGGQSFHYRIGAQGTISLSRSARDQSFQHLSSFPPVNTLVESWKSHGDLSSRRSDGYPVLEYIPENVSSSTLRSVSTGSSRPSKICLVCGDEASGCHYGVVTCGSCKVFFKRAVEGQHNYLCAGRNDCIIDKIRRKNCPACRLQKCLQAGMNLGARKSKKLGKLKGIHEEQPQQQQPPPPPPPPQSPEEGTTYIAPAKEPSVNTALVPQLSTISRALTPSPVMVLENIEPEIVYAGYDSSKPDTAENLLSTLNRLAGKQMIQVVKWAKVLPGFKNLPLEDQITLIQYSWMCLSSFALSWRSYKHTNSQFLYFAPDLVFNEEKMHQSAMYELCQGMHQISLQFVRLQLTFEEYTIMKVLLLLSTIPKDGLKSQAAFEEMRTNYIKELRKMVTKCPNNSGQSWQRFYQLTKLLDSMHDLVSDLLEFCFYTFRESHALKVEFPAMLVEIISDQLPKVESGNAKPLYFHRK
Procedure, shortened: (§1)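 Competition binding used lysates of HEK293 cells overexpressing the human receptor. The tracer was ³H-aldosterone for MR and ³H-methyltrienolone for PR. Competitor was tested from 0.01 nM to 10 μM. IC50 was converted to Ki by Cheng–Prusoff. Values are means of at least three experiments, each run in triplicate.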

[5] = Antiinflammatory activity in human CCD-39SK cells assessed as inhibition of IL-1beta-induced IL-6 production incubated for 60 mins prior to IL-1beta induction measured after 24 hrs; assay type: functional, cell-based
Procedure, shortened: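 CCD-39SK fibroblasts (20 000/well) were grown in MEM with 2% charcoal/dextran-treated FBS. Cells were pretreated with compound for 60 min, then stimulated with rhIL-1β (1 ng/mL final) for 24 h at 37 °C. IL-6 in clarified supernatant was measured. […] Ten-point half-log dilutions were used, each in triplicate.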

[6] = target: T3, Glucocorticoid receptor (Homo sapiens) (UniProt P04150); assay: Transactivation of human glucocorticoid receptor expressed in HEK293 cells at 10 uM after 24 hrs by luciferase reporter gene assay relative to control; assay type: cell-based
T3 sequence (whole entry): T1 sequence (P04150 whole entry)
Procedure, shortened: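 HEK293 cells were transfected in DMEM with 5% charcoal-stripped FBS, using a CMV-hGR plasmid and a luciferase reporter driven by 2×GRE plus the TK promoter. After overnight incubation, cells were replated and exposed to compound for 24 h, then lysed for luciferase readout.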

Rattus norvegicus [7] = assay: Antiinflammatory activity in Lewis rat collagen-induced arthritis model assessed as reduction in ankle diameter at 10 mg/kg, po administered for 15 days measured during compound dosing; assay type: functional, organism-based; set-up: dose 10 mg/kg
Procedure, shortened: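 Female Lewis rats received collagen injected at the tail base, and disease developed over 14 d. Responding rats (groups of n = 10) were then dosed orally once daily for the next 15 d. Ankle/paw diameter was measured throughout the live phase and summarised as AUC. Hindpaw histology was scored blind from 0 (normal) to 5 (vehicle-level). Statistics used Student's t test vs vehicle, p < 0.01.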

Progesterone receptor = target: T4, Progesterone receptor (Homo sapiens, UniProt P06401); assay: Displacement of [3H]-methyltrienolone from human progesterone receptor expressed in HEK293 cells; assay type: cell-based; procedure, shortened: as §1
T4 sequence (P06401 whole entry): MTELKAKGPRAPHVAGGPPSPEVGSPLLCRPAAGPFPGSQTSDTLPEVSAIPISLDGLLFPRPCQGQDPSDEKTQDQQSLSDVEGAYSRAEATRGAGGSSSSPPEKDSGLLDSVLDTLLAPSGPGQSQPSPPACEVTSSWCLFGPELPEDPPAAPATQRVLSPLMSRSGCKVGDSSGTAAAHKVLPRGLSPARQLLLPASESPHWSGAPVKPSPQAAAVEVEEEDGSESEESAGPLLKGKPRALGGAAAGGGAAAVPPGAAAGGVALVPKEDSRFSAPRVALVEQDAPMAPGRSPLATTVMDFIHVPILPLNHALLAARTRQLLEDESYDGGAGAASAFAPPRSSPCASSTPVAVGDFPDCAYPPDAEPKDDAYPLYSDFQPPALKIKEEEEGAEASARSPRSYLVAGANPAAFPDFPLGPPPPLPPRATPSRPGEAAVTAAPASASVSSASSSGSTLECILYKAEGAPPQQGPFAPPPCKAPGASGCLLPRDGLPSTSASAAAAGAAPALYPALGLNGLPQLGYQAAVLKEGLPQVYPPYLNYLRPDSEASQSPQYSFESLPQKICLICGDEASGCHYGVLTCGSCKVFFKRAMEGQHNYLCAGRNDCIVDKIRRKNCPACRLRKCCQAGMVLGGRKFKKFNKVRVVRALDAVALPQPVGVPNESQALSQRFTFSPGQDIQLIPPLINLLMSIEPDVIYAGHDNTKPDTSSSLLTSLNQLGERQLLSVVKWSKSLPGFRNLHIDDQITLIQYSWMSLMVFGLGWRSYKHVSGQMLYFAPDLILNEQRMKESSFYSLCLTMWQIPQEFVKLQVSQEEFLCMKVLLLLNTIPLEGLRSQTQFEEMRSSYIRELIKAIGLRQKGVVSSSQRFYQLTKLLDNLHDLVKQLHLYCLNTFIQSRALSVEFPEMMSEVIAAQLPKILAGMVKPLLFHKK

Nc1cccc(C=C2c3ccccc3CCc3ccccc32)c1
Ki (Glucocorticoid receptor): > 100 nM

C(=C1c2ccccc2CCc2ccccc21)c1ccccc1
Ki (Glucocorticoid receptor): > 100 nM

CNS(=O)(=O)c1cccc(C=C2c3ccccc3CCc3ccccc32)c1
Ki (Glucocorticoid receptor): > 100 nM

CCOc1cccc2c1/C(=C(/CC)c1cccc(N(CC)S(C)(=O)=O)c1)c1ccccc1OC2
Ki (Glucocorticoid receptor): > 100 nM

CS(=O)(=O)Nc1ccc(C=C2c3ccccc3CCc3ccccc32)cc1
Ki (Glucocorticoid receptor): > 100 nM

C[C@]12C=CC(=O)C=C1CC[C@@H]1[C@@H]2[C@@H](O)C[C@@]2(C)[C@H]1CC[C@]2(O)C(=O)CO [PREDNISOLONE]
ED50 (Rattus norvegicus [1]): 0.31 mg/kg | ED50 (Rattus norvegicus [2]): 7.6 mg/kg | IC50 [3]: 8.2 nM | Ki [4]: 0.29 nM | IC50 [5]: 7.26 nM | Efficacy [6]: 114% | Activity (Rattus norvegicus [7]): Active

C[C@@H]1C[C@H]2[C@@H]3CCC4=CC(=O)C=C[C@]4(C)[C@@]3(F)[C@@H](O)C[C@]2(C)[C@@]1(O)C(=O)CO [DEXAMETHASONE]
Ki (Progesterone receptor): 561 nM

CS(=O)(=O)Nc1ccccc1C=C1c2ccccc2CCc2ccccc21
Ki (Glucocorticoid receptor): > 100 nM
